# In ChEMBL document CHEMBL4689842, “EUbOPEN Chemogenomics Library wave 1” (2021):
# Values joined by “and” are separate entries in the source; they are usually repeats but may differ in a detail not shown here. Equal entries are not always repeated.
# System: Fibroblast
# Assay: Multiplex assay against human fibroblast
# Format: toxicity, cell-based
# Summary of the method: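 Live cells were stained at seeding with Hoechst33342, BioTracker Green Microtubule Cytoskeleton Dye, MitoTracker Red and Annexin V Alexa Fluor 680, then imaged on a CQ1 microscope at 37°C and 5% CO2 after compound addition. CellPathfinder machine-learning gating split cells into Hoechst high-intensity objects or normal cells. Normal cells were split into healthy, pyknosed or fragmented nuclei, and pyknosed cells into mitotic or apoptotic. Tubulin, mitochondrial-mass and membrane-permeability phenotypes are per cents of healthy-nucleus cells.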
# [1] = 12 h, 1 µM, compound concentration 1 uM, replicate 1
# [2] = 12 h, 1 µM, compound concentration 1 uM, replicate 2
# [3] = 12 h, 10 µM, compound concentration 10 uM, replicate 1
# [4] = 12 h, 10 µM, compound concentration 10 uM, replicate 2
# [5] = 24 h, 1 µM, compound concentration 1 uM, replicate 1
# [6] = 24 h, 1 µM, compound concentration 1 uM, replicate 2
# [7] = 24 h, 10 µM, compound concentration 10 uM, replicate 1
# [8] = 24 h, 10 µM, compound concentration 10 uM, replicate 2
# [9] = 48 h, 1 µM, compound concentration 1 uM, replicate 1
# [10] = 48 h, 1 µM, compound concentration 1 uM, replicate 2
# [11] = 48 h, 10 µM, compound concentration 10 uM, replicate 1
# [12] = 48 h, 10 µM, compound concentration 10 uM, replicate 2
smiles,measurement,setting,value
C=CC(=O)Nc1cccc(Sc2nc(Nc3ccc(N4CCN(C)CC4)cc3)ncc2Cl)c1,Population Apoptotic (%),[1],35%
same,Population Fragmented Nuclei (%),[1],28%
same,Population Healthy Nuclei (%),[1],17%
same,Population Hoechst High Intensity Objects (%),[1],13%
same,Population Membrane Permeable-Phenotype (%),[1],5%
same,Population Mitochondria Different-Phenotype (%),[1],50%
same,Population Mitotic Cells (%),[1],65%
same,Population Normal (%),[1],86%
same,Population Pyknosed Nuclei (%),[1],53%
same,Population Tubulin-Different-Phenotype (%),[1],50%
same,Total Cell Count,[1],130
same,Population Apoptotic (%),[2],69%
same,Population Fragmented Nuclei (%),[2],48%
same,Population Healthy Nuclei (%),[2],6%
same,Population Hoechst High Intensity Objects (%),[2],20%
same,Population Membrane Permeable-Phenotype (%),[2],0%
same,Population Mitochondria Different-Phenotype (%),[2],33%
same,Population Mitotic Cells (%),[2],30%
same,Population Normal (%),[2],79%
same,Population Pyknosed Nuclei (%),[2],46%
same,Population Tubulin-Different-Phenotype (%),[2],66%
same,Total Cell Count,[2],63
same,Population Apoptotic (%),[3],79%
same,Population Fragmented Nuclei (%),[3],34%
same,Population Healthy Nuclei (%),[3],49%
same,Population Hoechst High Intensity Objects (%),[3],15%
same,Population Membrane Permeable-Phenotype (%),[3],6%
same,Population Mitochondria Different-Phenotype (%),[3],5%
same,Population Mitotic Cells (%),[3],20%
same,Population Normal (%),[3],84%
same,Population Pyknosed Nuclei (%),[3],15%
same,Population Tubulin-Different-Phenotype (%),[3],9%
same,Total Cell Count,[3],290
same,Population Apoptotic (%),[4],100%
same,Population Fragmented Nuclei (%),[4],62%
same,Population Healthy Nuclei (%),[4],36%
same,Population Hoechst High Intensity Objects (%),[4],33%
same,Population Membrane Permeable-Phenotype (%),[4],7%
same,Population Mitochondria Different-Phenotype (%),[4],7%
same,Population Mitotic Cells (%),[4],0%
same,Population Normal (%),[4],66%
same,Population Pyknosed Nuclei (%),[4],1%
same,Population Tubulin-Different-Phenotype (%),[4],25%
same,Total Cell Count,[4],116
same,Population Apoptotic (%),[5],74%
same,Population Fragmented Nuclei (%),[5],53%
same,Population Healthy Nuclei (%),[5],6%
same,Population Hoechst High Intensity Objects (%),[5],7%
same,Population Mitochondria Different-Phenotype (%),[5],57%
same,Population Mitotic Cells (%),[5],25%
same,Population Normal (%),[5],92%
same,Population Pyknosed Nuclei (%),[5],40%
same,Population Tubulin-Different-Phenotype (%),[5],71%
same,Total Cell Count,[5],126
same,Population Apoptotic (%),[6],90%
same,Population Fragmented Nuclei (%),[6],70%
same,Population Healthy Nuclei (%),[6],5%
same,Population Hoechst High Intensity Objects (%),[6],23%
same,Population Membrane Permeable-Phenotype (%),[6],0%
same,Population Mitochondria Different-Phenotype (%),[6],0%
same,Population Mitotic Cells (%),[6],10%
same,Population Normal (%),[6],76%
same,Population Pyknosed Nuclei (%),[6],25%
same,Population Tubulin-Different-Phenotype (%),[6],50%
same,Total Cell Count,[6],52
same,Population Apoptotic (%),[7],80%
same,Population Fragmented Nuclei (%),[7],34%
same,Population Healthy Nuclei (%),[7],50%
same,Population Hoechst High Intensity Objects (%),[7],17%
same,Population Membrane Permeable-Phenotype (%),[7],5%
same,Population Mitochondria Different-Phenotype (%),[7],5%
same,Population Mitotic Cells (%),[7],20%
same,Population Normal (%),[7],82%
same,Population Pyknosed Nuclei (%),[7],14%
same,Population Tubulin-Different-Phenotype (%),[7],11%
same,Total Cell Count,[7],285
same,Population Apoptotic (%),[8],0%
same,Population Fragmented Nuclei (%),[8],65%
same,Population Healthy Nuclei (%),[8],34%
same,Population Hoechst High Intensity Objects (%),[8],34%
same,Population Membrane Permeable-Phenotype (%),[8],20%
same,Population Mitochondria Different-Phenotype (%),[8],4%
same,Population Mitotic Cells (%),[8],0%
same,Population Normal (%),[8],65%
same,Population Pyknosed Nuclei (%),[8],0%
same,Population Tubulin-Different-Phenotype (%),[8],16%
same,Total Cell Count,[8],111
CCc1ccc(OCc2ccccc2C(=O)Nc2ccc3nc(C)cc(N)c3c2)cc1.Cl,Population Apoptotic (%),[1],67%
same,Population Fragmented Nuclei (%),[1],31%
same,Population Healthy Nuclei (%),[1],33%
same,Population Hoechst High Intensity Objects (%),[1],11%
same,Population Membrane Permeable-Phenotype (%),[1],9%
same,Population Mitochondria Different-Phenotype (%),[1],44%
same,Population Mitotic Cells (%),[1],32%
same,Population Normal (%),[1],88%
same,Population Pyknosed Nuclei (%),[1],35%
same,Population Tubulin-Different-Phenotype (%),[1],63%
same,Total Cell Count,[1],177
same,Population Apoptotic (%),[2],71%
same,Population Fragmented Nuclei (%),[2],33%
same,Population Hoechst High Intensity Objects (%),[2],16%
same,Population Membrane Permeable-Phenotype (%),[2],28%
same,Population Mitochondria Different-Phenotype (%),[2],92%
same,Population Mitotic Cells (%),[2],28%
same,Population Normal (%),[2],84%
same,Population Pyknosed Nuclei (%),[2],33%
same,Population Tubulin-Different-Phenotype (%),[2],85%
same,Total Cell Count,[2],68
same,Population Apoptotic (%),[3],26%
same,Population Fragmented Nuclei (%),[3],15%
same,Population Healthy Nuclei (%),[3],18%
same,Population Hoechst High Intensity Objects (%),[3],22%
same,Population Membrane Permeable-Phenotype (%),[3],16%
same,Population Mitochondria Different-Phenotype (%),[3],55%
same,Population Mitotic Cells (%),[3],73%
same,Population Normal (%),[3],77%
same,Population Pyknosed Nuclei (%),[3],65%
same,Population Tubulin-Different-Phenotype (%),[3],88%
same,Total Cell Count,[3],125
same,Population Apoptotic (%),[4],76%
same,Population Fragmented Nuclei (%),[4],8%
same,Population Healthy Nuclei (%),[4],14%
same,Population Hoechst High Intensity Objects (%),[4],12%
same,Population Membrane Permeable-Phenotype (%),[4],100%
same,Population Mitochondria Different-Phenotype (%),[4],100%
same,Population Mitotic Cells (%),[4],23%
same,Population Normal (%),[4],87%
same,Population Pyknosed Nuclei (%),[4],77%
same,Population Tubulin-Different-Phenotype (%),[4],100%
same,Total Cell Count,[4],50
same,Population Apoptotic (%),[5],79%
same,Population Fragmented Nuclei (%),[5],32%
same,Population Healthy Nuclei (%),[5],22%
same,Population Hoechst High Intensity Objects (%),[5],13%
same,Population Membrane Permeable-Phenotype (%),[5],10%
same,Population Mitochondria Different-Phenotype (%),[5],60%
same,Population Mitotic Cells (%),[5],20%
same,Population Normal (%),[5],86%
same,Population Pyknosed Nuclei (%),[5],45%
same,Population Tubulin-Different-Phenotype (%),[5],86%
same,Total Cell Count,[5],158
same,Population Apoptotic (%),[6],83%
same,Population Fragmented Nuclei (%),[6],25%
same,Population Healthy Nuclei (%),[6],28%
same,Population Hoechst High Intensity Objects (%),[6],17%
same,Population Membrane Permeable-Phenotype (%),[6],27%
same,Population Mitochondria Different-Phenotype (%),[6],90%
same,Population Mitotic Cells (%),[6],16%
same,Population Normal (%),[6],82%
same,Population Pyknosed Nuclei (%),[6],46%
same,Population Tubulin-Different-Phenotype (%),[6],63%
same,Total Cell Count,[6],92
same,Population Apoptotic (%),[7],40%
same,Population Fragmented Nuclei (%),[7],25%
same,Population Healthy Nuclei (%),[7],48%
same,Population Hoechst High Intensity Objects (%),[7],50%
same,Population Membrane Permeable-Phenotype (%),[7],16%
same,Population Mitochondria Different-Phenotype (%),[7],37%
same,Population Mitotic Cells (%),[7],60%
same,Population Normal (%),[7],49%
same,Population Pyknosed Nuclei (%),[7],25%
same,Population Tubulin-Different-Phenotype (%),[7],97%
same,Total Cell Count,[7],155
same,Population Apoptotic (%),[8],70%
same,Population Fragmented Nuclei (%),[8],15%
same,Population Healthy Nuclei (%),[8],38%
same,Population Hoechst High Intensity Objects (%),[8],31%
same,Population Membrane Permeable-Phenotype (%),[8],47%
same,Population Mitochondria Different-Phenotype (%),[8],94%
same,Population Mitotic Cells (%),[8],30%
same,Population Normal (%),[8],68%
same,Population Pyknosed Nuclei (%),[8],45%
same,Population Tubulin-Different-Phenotype (%),[8],94%
same,Total Cell Count,[8],47
same,Population Apoptotic (%),[9],90%
same,Population Fragmented Nuclei (%),[9],46%
same,Population Healthy Nuclei (%),[9],20%
same,Population Hoechst High Intensity Objects (%),[9],20%
same,Population Membrane Permeable-Phenotype (%),[9],40%
same,Population Mitochondria Different-Phenotype (%),[9],32%
same,Population Mitotic Cells (%),[9],9%
same,Population Normal (%),[9],79%
same,Population Pyknosed Nuclei (%),[9],33%
same,Population Tubulin-Different-Phenotype (%),[9],72%
same,Total Cell Count,[9],157
same,Population Apoptotic (%),[10],84%
same,Population Fragmented Nuclei (%),[10],51%
same,Population Healthy Nuclei (%),[10],25%
same,Population Hoechst High Intensity Objects (%),[10],16%
same,Population Membrane Permeable-Phenotype (%),[10],30%
same,Population Mitochondria Different-Phenotype (%),[10],55%
same,Population Mitotic Cells (%),[10],15%
same,Population Normal (%),[10],83%
same,Population Pyknosed Nuclei (%),[10],23%
same,Population Tubulin-Different-Phenotype (%),[10],70%
same,Total Cell Count,[10],96
same,Population Fragmented Nuclei (%),[11],68%
same,Population Healthy Nuclei (%),[11],28%
same,Population Hoechst High Intensity Objects (%),[11],47%
same,Population Membrane Permeable-Phenotype (%),[11],4%
same,Population Mitochondria Different-Phenotype (%),[11],68%
same,Population Normal (%),[11],52%
same,Population Pyknosed Nuclei (%),[11],2%
same,Population Tubulin-Different-Phenotype (%),[11],86%
same,Total Cell Count,[11],146
same,Population Apoptotic (%),[12],100%
same,Population Fragmented Nuclei (%),[12],86%
same,Population Healthy Nuclei (%),[12],8%
same,Population Hoechst High Intensity Objects (%),[12],39%
same,Population Membrane Permeable-Phenotype (%),[12],0%
same,Population Mitochondria Different-Phenotype (%),[12],50%
same,Population Mitotic Cells (%),[12],0%
same,Population Normal (%),[12],60%
same,Population Pyknosed Nuclei (%),[12],4%
same,Population Tubulin-Different-Phenotype (%),[12],50%
same,Total Cell Count,[12],38
C[C@]1(O)C[C@@H](c2nc(-c3ccc4ccc(-c5ccccc5)nc4c3)c3c(N)nccn32)C1 [LINSITINIB],Population Apoptotic (%),[1],56% and 93%
same,Population Fragmented Nuclei (%),[1],43% and 32%
same,Population Healthy Nuclei (%),[1],44% and 50%
same,Population Hoechst High Intensity Objects (%),[1],18% and 12%
same,Population Membrane Permeable-Phenotype (%),[1],13% and 8%
same,Population Mitochondria Different-Phenotype (%),[1],1%
same,Population Normal (%),[1],81% and 87%
same,Population Pyknosed Nuclei (%),[1],11% and 17%
same,Total Cell Count,[1],345 and 206
same,Population Apoptotic (%),[2],40% and 66%
same,Population Fragmented Nuclei (%),[2],56% and 76%
same,Population Healthy Nuclei (%),[2],31% and 18%
same,Population Hoechst High Intensity Objects (%),[2],45% and 43%
same,Population Membrane Permeable-Phenotype (%),[2],0% and 9%
same,Population Mitotic Cells (%),[2],60% and 33%
same,Population Normal (%),[2],54% and 56%
same,Population Pyknosed Nuclei (%),[2],12% and 5%
same,Total Cell Count,[2],75 and 105
same,Population Apoptotic (%),[5],52% and 80%
same,Population Fragmented Nuclei (%),[5],47% and 33%
same,Population Healthy Nuclei (%),[5],44% and 51%
same,Population Hoechst High Intensity Objects (%),[5],22% and 12%
same,Population Membrane Permeable-Phenotype (%),[5],9%
same,Population Mitochondria Different-Phenotype (%),[5],2% and 4%
same,Population Mitotic Cells (%),[5],47% and 20%
same,Population Normal (%),[5],77% and 87%
same,Population Pyknosed Nuclei (%),[5],8% and 14%
same,Total Cell Count,[5],364 and 202
same,Population Apoptotic (%),[6],50%
same,Population Fragmented Nuclei (%),[6],58% and 75%
same,Population Healthy Nuclei (%),[6],37% and 21%
same,Population Hoechst High Intensity Objects (%),[6],33% and 52%
same,Population Membrane Permeable-Phenotype (%),[6],21% and 18%
same,Population Mitotic Cells (%),[6],50%
same,Population Normal (%),[6],66% and 47%
same,Population Pyknosed Nuclei (%),[6],3%
same,Total Cell Count,[6],77 and 109
